Data from ChEMBL document CHEMBL1140920, “Design, synthesis, and biological evaluation of 6alpha- and 6beta-N-heterocyclic substituted naltrexamine derivatives as mu opioid receptor selective antagonists” (J Med Chem, 2009).

Legend:
[1] = target: Kappa-type opioid receptor (Homo sapiens, UniProt P41145); experiment: Displacement of [3H]norBNI from monocloned kappa opioid receptor expressed in CHO cells; format: cell-based
Summary of the method: (§1)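 CHO cell membranes expressing cloned receptor incubated with radioligand plus varying test drug concentrations, 30 °C, 1 h. IC50 from linear regression of Hill plots, converted to Ki by Cheng-Prusoff; selectivity as Ki ratios.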

[2] = target: T1, Mu-type opioid receptor (Homo sapiens, UniProt P35372); experiment: Displacement of [3H]naloxone from monocloned mu opioid receptor expressed in CHO cells; format: cell-based; summary of the method: as §1
[3] = Selectivity ratio of Ki for monocloned kappa opioid receptor to Ki for monocloned mu opioid receptor; summary of the method: as §1
[4] = target: Delta-type opioid receptor (Homo sapiens, UniProt P41143); experiment: Displacement of [3H]NTI from monocloned delta opioid receptor expressed in CHO cells; format: cell-based; summary of the method: as §1
[5] = target: T1, Mu-type opioid receptor; experiment: Activity at monocloned mu opioid receptor expressed in CHO cells by [35S]GTPgammaS binding assay relative to DAMGO; format: functional, cell-based
[6] = Selectivity ratio of Ki for monocloned delta opioid receptor to Ki for monocloned mu opioid receptor; summary of the method: as §1
[7] = tested on: Mus musculus; experiment: Inhibition of morphine-induced antinociception in sc dosed Swiss Webster mouse assessed as dose producing 50% antagonism of morphine response preincubated for 5 mins before the addition of morphine assessed after 20 mins by warm water tail immersion test; format: functional
[8] = target: T1, Mu-type opioid receptor; experiment: Activity at monocloned mu opioid receptor expressed in CHO cells by [35S]GTPgammaS binding assay; format: functional, cell-based
Summary of the method: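 Membranes from CHO cells stably expressing cloned MOR, the same membranes as used for binding. [35S]GTPγS binding as the functional read-out. Potency also reported. n = 3.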

[9] = tested on: Mus musculus; experiment: Induction of antinociception in sc dosed Swiss Webster mouse after 20 mins by warm water tail immersion test; format: functional
[10] = Binding affinity to mu opioid Y210A mutant receptor expressed in CHO cells; format: cell-based
[11] = Binding affinity to mu opioid W318A mutant receptor expressed in CHO cells; format: cell-based
[12] = target: T1, Mu-type opioid receptor; experiment: biochemical

Sequence of Delta-type opioid receptor (P41143 whole entry): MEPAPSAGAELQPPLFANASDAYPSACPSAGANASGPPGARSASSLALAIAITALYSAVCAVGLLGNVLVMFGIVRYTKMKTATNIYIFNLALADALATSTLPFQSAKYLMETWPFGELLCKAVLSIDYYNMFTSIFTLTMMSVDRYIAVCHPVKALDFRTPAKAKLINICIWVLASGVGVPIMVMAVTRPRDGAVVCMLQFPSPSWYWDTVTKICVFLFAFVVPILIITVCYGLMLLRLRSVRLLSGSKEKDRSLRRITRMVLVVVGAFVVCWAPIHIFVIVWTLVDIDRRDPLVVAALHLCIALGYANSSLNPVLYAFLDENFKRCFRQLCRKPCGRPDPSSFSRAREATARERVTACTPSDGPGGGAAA
Sequence of Kappa-type opioid receptor (P41145 whole entry): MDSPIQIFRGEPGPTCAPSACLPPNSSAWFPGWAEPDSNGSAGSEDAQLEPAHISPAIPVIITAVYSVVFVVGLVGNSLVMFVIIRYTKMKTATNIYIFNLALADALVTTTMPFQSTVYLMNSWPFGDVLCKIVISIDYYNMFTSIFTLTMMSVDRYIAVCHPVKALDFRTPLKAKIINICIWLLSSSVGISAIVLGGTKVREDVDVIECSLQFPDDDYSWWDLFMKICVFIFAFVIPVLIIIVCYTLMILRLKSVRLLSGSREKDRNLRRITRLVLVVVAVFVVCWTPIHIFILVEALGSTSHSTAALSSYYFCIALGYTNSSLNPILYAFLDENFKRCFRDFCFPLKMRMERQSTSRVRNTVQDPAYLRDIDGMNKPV
T1 sequence (P35372 whole entry): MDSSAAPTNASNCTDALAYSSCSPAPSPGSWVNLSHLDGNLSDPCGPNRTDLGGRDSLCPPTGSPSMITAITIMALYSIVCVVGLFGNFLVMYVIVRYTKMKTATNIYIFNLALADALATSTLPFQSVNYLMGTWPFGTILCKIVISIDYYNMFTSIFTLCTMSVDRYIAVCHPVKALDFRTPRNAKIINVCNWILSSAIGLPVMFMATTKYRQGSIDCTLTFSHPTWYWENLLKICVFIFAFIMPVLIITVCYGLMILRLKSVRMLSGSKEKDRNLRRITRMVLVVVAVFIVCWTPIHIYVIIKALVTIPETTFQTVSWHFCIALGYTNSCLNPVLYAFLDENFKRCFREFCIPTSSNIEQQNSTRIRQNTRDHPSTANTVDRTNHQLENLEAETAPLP

Row | Structure (SMILES) | Ki [1] | Ki [2] | Ratio Ki [3] | Ki [4] | Activity [5] | Ratio Ki [6] | Activity [7] | Emax [8] | EC50 ([8]; cho) | ED50 [9] | EC50 ([8]; read-out: EC50) | IC50 [10] | IC50 [11] | IC50 [12]
1 | O=C(N[C@@H]1CC[C@@]2(O)[C@H]3Cc4ccc(O)c5c4[C@@]2(CCN3CC2CC2)[C@H]1O5)c1ccccc1 | 7.79 nM | 0.92 nM |  |  |  |  |  |  |  |  |  |  |  | 
2 | O=C(N[C@@H]1CC[C@@]2(O)[C@H]3Cc4ccc(O)c5c4[C@@]2(CCN3CC2CC2)[C@H]1O5)c1cnc2ccccc2c1 | 0.57 nM | 0.07 nM | 8 | 11.6 nM | 53.4% | 157 | 42.55 mg/kg | 196% | 0.29 |  |  |  |  | 
3 | O=C(N[C@@H]1CC[C@@]2(O)[C@H]3Cc4ccc(O)c5c4[C@@]2(CCN3CC2CC2)[C@H]1O5)c1cc2ccccc2cn1 | 1.58 nM | 0.1 nM | 16 | 15.4 nM | 33% | 156 |  | 121% |  | 1.19 mg/kg | 0.27 nM |  |  | 
4 | O=C(N[C@H]1CC[C@@]2(O)[C@H]3Cc4ccc(O)c5c4[C@@]2(CCN3CC2CC2)[C@H]1O5)c1cccnc1 | 77.2 nM | 0.15 nM | 501 | 40.8 nM | 44.8% | 265 | 36.77 mg/kg | 164% |  |  | 1.01 nM |  |  | 
5 | O=C(N[C@H]1CC[C@@]2(O)[C@H]3Cc4ccc(O)c5c4[C@@]2(CCN3CC2CC2)[C@H]1O5)c1ccc2ccccc2c1 | 609 nM | 8.36 nM | 73 | 518 nM |  | 62 |  |  |  |  |  |  |  | 
6 | COc1cccc2c1[C@]13CCN(CC4CC4)[C@H](C2)[C@]1(OC)CCC(=O)C3 |  |  | 45 |  |  | 40 |  |  |  |  |  |  |  | 
7 | O=C(N[C@H]1CC[C@@]2(O)[C@H]3Cc4ccc(O)c5c4[C@@]2(CCN3CC2CC2)[C@H]1O5)c1cc2ccccc2cn1 | 26.5 nM | 0.55 nM | 48 | 132 nM | 15.8% | 241 |  | 58% |  |  | 4.36 nM | 3.31 nM | > 1000 nM | 5.42 nM
8 | O=C(N[C@@H]1CC[C@@]2(O)[C@H]3Cc4ccc(O)c5c4[C@@]2(CCN3CC2CC2)[C@H]1O5)c1ccccn1 | 278 nM | 5.85 nM | 47 | 215 nM | 41.1% | 37 | 0.33 mg/kg | 151% |  |  | 26.3 nM |  |  | 
9 | O=C(N[C@@H]1CC[C@@]2(O)[C@H]3Cc4ccc(O)c5c4[C@@]2(CCN3CC2CC2)[C@H]1O5)c1ccc2ccccc2n1 | 5.04 nM | 0.11 nM | 47 | 3.86 nM | 40.9% | 36 |  | 150% |  | 0.04 mg/kg | 0.69 nM |  |  | 
10 | O=C(N[C@@H]1CC[C@@]2(O)[C@H]3Cc4ccc(O)c5c4[C@@]2(CCN3CC2CC2)[C@H]1O5)c1ccc2ccccc2c1 | 65.3 nM | 55.6 nM | 1 | 29.3 nM |  | 0.5 |  |  |  |  |  |  |  | 
11 | O=C(N[C@H]1CC[C@@]2(O)[C@H]3Cc4ccc(O)c5c4[C@@]2(CCN3CC2CC2)[C@H]1O5)c1ccncc1 | 19.6 nM |  |  |  | 37.3% |  |  | 137% |  |  |  |  |  | 
12 | O=C(N[C@@H]1CC[C@@]2(O)[C@H]3Cc4ccc(O)c5c4[C@@]2(CCN3CC2CC2)[C@H]1O5)c1ccncc1 |  |  |  |  | 22.7% |  |  | 83.3% |  |  |  |  | > 1000 nM | 
13 | O=C(N[C@H]1CC[C@@]2(O)[C@H]3Cc4ccc(O)c5c4[C@@]2(CCN3CC2CC2)[C@H]1O5)c1ccccn1 | 223 nM | 2.65 nM | 84 | 64.5 nM | 37.8% | 24 | 0.89 mg/kg | 134% |  |  | 23.9 nM |  |  | 
14 | O=C(N[C@@H]1CC[C@@]2(O)[C@H]3Cc4ccc(O)c5c4[C@@]2(CCN3CC2CC2)[C@H]1O5)c1cccnc1 | 5.42 nM | 0.14 nM | 40 | 192 nM | 29.1% | 1410 | 1.38 mg/kg | 107% |  |  | 0.33 nM |  |  | 
15 | O=C(N[C@H]1CC[C@@]2(O)[C@H]3Cc4ccc(O)c5c4[C@@]2(CCN3CC2CC2)[C@H]1O5)c1cnc2ccccc2c1 | 1.81 nM | 0.12 nM | 16 | 32.2 nM | 44.8% | 277 | 4.45 mg/kg | 164% |  |  | 2.29 nM |  |  | 
16 | O=C(N[C@H]1CC[C@@]2(O)[C@H]3Cc4ccc(O)c5c4[C@@]2(CCN3CC2CC2)[C@H]1O5)c1ccc2ccccc2n1 | 9.84 nM | 0.21 nM | 46 | 148 nM | 65.4% | 693 |  | 240% |  | 4.57 mg/kg | 0.09 nM |  |  | 
17 | O=C(N[C@H]1CC[C@@]2(O)[C@H]3Cc4ccc(O)c5c4[C@@]2(CCN3CC2CC2)[C@H]1O5)c1ccccc1 | 41.7 nM | 1.41 nM |  |  |  |  |  |  |  |  |  |  |  | 
